In ChEMBL document CHEMBL4190301, “Isolation, Structure Elucidition, and Immunosuppressive Activity of Diterpenoids from Ligularia fischeri” (J Nat Prod, 2017):
The source made the active and inactive calls. The rule behind the calls is not given here.

Experiments:
[1] = system: HMy2.C1R; assay: Immunosuppressive activity in human HMy2.C1R cells assessed as cell growth inhibition at 2.5 to 40 uM after 48 hrs by SRB assay; format: functional, cell-based
Procedure, shortened: (§1)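 Human B lymphoblast HMy2.CIR cells were seeded in 96-well plates in medium with 5% FBS. After 24 h, a plate was TCA-fixed as time zero (T0). Cells were then exposed to DMSO or compound at 2.5–40 μM for 48 h, fixed with 10% TCA and stained with 0.4% SRB in 1% HOAc. Bound dye was solubilized in 10 mM Trizma base and read at 540 nm. Percentage growth was calculated from T0, control and treated absorbances; mean ± SD, n = 3.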

[2] = system: HMy2.C1R; assay: Immunosuppressive activity in human HMy2.C1R cells assessed as cell growth inhibition after 48 hrs by SRB assay
[3] = system: HMy2.C1R; assay: Immunosuppressive activity in human HMy2.C1R cells assessed as cell growth at 2.5 uM after 48 hrs by SRB assay relative to control; format: functional; procedure, shortened: as §1
[4] = system: HMy2.C1R; assay: Immunosuppressive activity in human HMy2.C1R cells assessed as cell growth at 40 uM after 48 hrs by SRB assay relative to control; format: functional; procedure, shortened: as §1
[5] = system: HMy2.C1R; assay: Immunosuppressive activity in human HMy2.C1R cells assessed as cell growth at 20 uM after 48 hrs by SRB assay relative to control; format: functional; procedure, shortened: as §1
[6] = system: HMy2.C1R; assay: Immunosuppressive activity in human HMy2.C1R cells assessed as cell growth at 10 uM after 48 hrs by SRB assay relative to control; format: functional; procedure, shortened: as §1
[7] = system: HMy2.C1R; assay: Immunosuppressive activity in human HMy2.C1R cells assessed as cell growth at 5 uM after 48 hrs by SRB assay relative to control; format: functional; procedure, shortened: as §1
[8] = system: HMy2.C1R; assay: […] in human HMy2.C1R cells at 2.5 to 40 uM after 48 hrs by SRB assay; format: functional, cell-based; procedure, shortened: as §1

`C[C@]12CCC[C@]3(COC1=O)[C@@H]2C[C@H](O)[C@@]12C[C@@H](CC[C@]13O)[C@](C)(O)C2` was tested. Which inhibition [1] did it give?
Its inhibition is “inactive”.

For `C[C@]12CCC[C@@]3(COC1=O)[C@@H]1[C@@H]4C[C@@H]5C[C@@]1(CC[C@@H]32)C[C@]5(C)O4`, which inhibition [1] is on record?
The inhibition was “inactive”.

How did the IC50 [2] turn out when `CC1(C)CCC[C@]2(C=O)[C@@H]1CC[C@@]13C[C@@H](CC[C@H]12)[C@@](O)(CO)C3` was run?
Its IC50 is 13.3 µM.

And the Ratio [3]?
The Ratio was 0.791.

And the Ratio [4]?
The Ratio was 0.301.

What about the Ratio [5] of the same compound?
Its Ratio is 0.455.

And the Ratio [6]?
Its Ratio is 0.525.

And the Ratio [7]?
The Ratio was 0.685.

Which inhibition [1] does the source give for `CC1(C)CCC[C@]2(C=O)[C@@H]1CC[C@@]13C[C@@H](CC[C@H]12)[C@](C)(O)C3` here?
The inhibition was “inactive”.

With `CC1(C)CCC[C@]2(C)[C@@H]1CC[C@@]13C[C@@H](CC[C@H]12)[C@](C)(O)C3` as the compound, how does the inhibition [1] read?
The inhibition was “inactive”.

How did the inhibition [1] turn out when `CC1(C)CCC[C@]2(C(=O)O)[C@@H]1CC[C@@]13C[C@@H](CC[C@H]12)[C@@](O)(CO)C3` was run?
Its inhibition is “inactive”.

Which results are given for `C[C@]12CCC[C@@]3(COC1=O)[C@@H]1CC[C@@H]4C[C@@]1(CC[C@@H]32)C[C@@]4(C)O`?
IC50 [2]: 56.3 µM; Ratio [3]: 0.849; Ratio [4]: 0.6; Ratio [5]: 0.683; Ratio [6]: 0.762; Ratio [7]: 0.809

With `COc1cc(/C=C/C(=O)OC[C@@]2(O)C[C@@]34CC[C@@H]5C(C)(C)CCC[C@@]5(C(=O)O)[C@@H]3CC[C@@H]2C4)ccc1O` as the compound, how does the inhibition [1] read?
The inhibition was “inactive”.

With `C=C[C@](C)(O)CC[C@@H]1C(=C)CC[C@@H]2C(C)(C)C[C@@H](O)C[C@@]12C` as the compound, how does the IC50 [2] read?
Its IC50 is 31.4 µM.

What about the Ratio [3] of the same compound?
Its Ratio is 0.934.

And the Ratio [4]?
Its Ratio is 0.39.

And the Ratio [5]?
Its Ratio is 0.648.

What about the Ratio [6] of the same compound?
The Ratio was 0.761.

And the Ratio [7]?
Its Ratio is 0.812.

For `C[C@]12CCC[C@]3(COC1=O)[C@@H]2CC[C@@]12C[C@@H](CC[C@]13O)[C@](C)(O)C2`, which Activity [8] is on record?
The Activity was “Dose-dependent effect”.

For `CC1(C)CCC[C@]2(C(=O)O)[C@@H]1CC[C@@]13C[C@@H](CC[C@H]12)[C@](C)(O)C3`, which inhibition [1] is on record?
The inhibition was “inactive”.

For `C=C1[C@H](O)CC[C@@H]2[C@@]3(C)CC[C@](C)(O)C[C@@H]3CC[C@@]12C`, which Activity [8] is on record?
The Activity was “Dose-dependent effect”.

`C[C@@]12CC[C@@H](O)[C@@](C)(C(=O)O)[C@H]1CC[C@@]13C[C@@H](CC[C@H]12)[C@@](O)(CO)C3` was tested. Which inhibition [1] did it give?
The inhibition was “inactive”.
